# Measurements from ChEMBL document CHEMBL1151981, “Bioactive pyridine-N-oxide disulfides from Allium stipitatum” (J Nat Prod, 2009).
# Active and inactive are the calls of the source. The calls are words filed in the database; no cut-off is given here.
# What was measured:
# [1] = tested on: Mycobacterium tuberculosis; assay: Antibacterial activity against Mycobacterium bovis BCG at 0.01 to 5 ug/ml after 14 days by spot-culture growth inhibition assay; assay type: functional, organism-based; conditions: variant bovis BCG
# How it was run: (§1)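 Mid-exponential cultures (BCG rotated in 7H9/ADC/Tween 80; H37Rv standing in 7H9/OADC/Tween 80) diluted to 10³ cells/mL. 5 µL spotted onto 7H10 agar with 10% OADC containing compound at 0.01, 0.1, 0.5, 1 and 5 µg/mL. Incubated at 37 °C for 14 days. MIC taken as lowest concentration with no growth; no-compound well as growth control.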
# [2] = tested on: Mycobacterium tuberculosis; assay: Antibacterial activity against Mycobacterium bovis BCG after 14 days by spot-culture growth inhibition assay; assay type: functional; conditions: variant bovis BCG, 336 h; how it was run: as §1
SMILES,Activity [1],MIC [2] [µg/mL]
CSSc1cccc[n+]1[O-],Active,0.1
CSCSSc1cccc[n+]1[O-],Active,0.1
